Source: PubChem BioAssay
The list is not random: actives were taken first. Their share in the collection is about 1.8%.
mABHD4 FP = ABHD4 inhibitors, primary screen, biochemical, fluorescence polarization, mouse; 0.54% of 370,000 active; (Lyso)-N-acylphosphatidylethanolamine lipase (Mus musculus), Q8VD66; purified mABHD4, FP-Rh probe fluorescence polarization; inhibition, % at 8.92 µM;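 active means inhibition exceeding the mean over every tested compound plus 3 SD, cut at about 30% in these data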
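Assay system: mABHD4 protein; medium: HEPES pH 7.0, NaCl, Pluronic buffer; dosing: 8.92 µM, single dose; schedule: 45 min + 60 min at 25 °C; signal: FP readout, ex 525 nm / em 598 nm; read-out: normalized percent inhibition of probe labeling; repeats: single replicate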
SIAE inh = human SIAE inhibitors, primary screen, biochemical, fluorescence polarization, FP-Rh probe, 1536-well HTS. Sialate O-acetylesterase (Homo sapiens), Q9HAT2. 0.69% of 370,000 active. inhibition, % at 9.66 µM. SIAE FP-Rh probe binding;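 active means inhibition above a cutoff: mean of compounds within the control limits plus 3 SD of those, cut at about 17% in these data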
Fam108B inh = mouse Fam108B serine hydrolase inhibitors, primary screen, counter-screen for RBBP9 inhibitor project, biochemical, fluorescence polarization; inhibition, % at 9.51 µM; 0.33% of 300,000 active; recombinant Fam108B, FP-Rh probe fluorescence polarization; AID 1947, 2009;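 active means inhibition above the screen mean inhibition plus 3 SD, computed separately per campaign, cut at about 18% in these data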;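 further: inhibitors lower polarization as less probe binds the enzyme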
TCR-CD3 inh = inhibitors of human TCR-CD3 interaction, primary screen, biochemical, fluorescence, TAMRA-labeled TCR probe; 0.37% of 360,000 active; AID 651800, 2012; T-cell receptor (TCR); inhibition, % at 9.4 µM; in the data active means inhibition above about 19%;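 further: recombinant mutant TCR 2C K166C tagged with TAMRA read by polarization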
PME-1 primary = PME-1 inhibitors via competitive probe labeling, primary screen, biochemical, fluorescence polarization, FP-Rh probe, HTS | recombinant PME-1 | inhibition, % at 5.9 µM | 0.53% of 320,000 active | AID 2130, 2009;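 active means inhibition above the campaign mean of all compounds plus 3 SD, cut at about 26% in these data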;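 further: competitive labeling of PME-1 active site by serine hydrolase directed probe; inhibitors block probe labeling so polarization falls and inhibition rises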
Target sequence (Q9Y570 whole entry, looked up): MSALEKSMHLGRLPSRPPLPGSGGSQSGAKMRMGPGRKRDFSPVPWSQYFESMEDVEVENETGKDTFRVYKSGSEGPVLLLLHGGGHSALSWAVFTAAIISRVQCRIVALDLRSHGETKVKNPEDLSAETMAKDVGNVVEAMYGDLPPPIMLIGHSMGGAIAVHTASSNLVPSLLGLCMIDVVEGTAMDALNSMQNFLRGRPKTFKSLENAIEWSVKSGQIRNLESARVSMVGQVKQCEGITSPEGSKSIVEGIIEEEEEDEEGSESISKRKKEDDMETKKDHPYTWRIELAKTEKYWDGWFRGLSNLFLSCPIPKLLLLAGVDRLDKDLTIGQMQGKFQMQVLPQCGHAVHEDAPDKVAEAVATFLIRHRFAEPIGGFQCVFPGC
HTRA1 inh = HTRA1 serine protease inhibitors, primary screen, biochemical, fluorescence polarization, HTS | recombinant HTRA1, FP-rhodamine activity-based probe | Q92743 | AID 504803, 2011 | 0.5% of 340,000 active | inhibition, % at 5.96 µM; in the data active means inhibition above about 36%
Numbers stand for hits; n = inactive; x = no result given.

SMILES | mABHD4 FP | SIAE inh | Fam108B inh | TCR-CD3 inh | PME-1 primary | HTRA1 inh
N#C/C(=N\Nc1ccc(Cl)c(Cl)c1)C(=O)C1CC1 | n | n | n | n | 34 | x
O=C1C=C(c2cc(C(F)(F)F)cc(C(F)(F)F)c2)C[C@@H](c2ccc(Cl)cc2)C1 | n | n | x | n | n | n
COC(=O)[C@]12C[C@H](CC(=O)N3CCCCC3)C(=O)N(CCc3ccc(OC)c(OC)c3)C1=C[C@H](COCc1ccccc1)O[C@@H]2C | n | n | x | x | x | x
CCOc1ccc(CCNC(=O)c2cc3ccsc3n2C)cc1OCC | n | n | x | x | x | x
COc1cc(-c2nc(-c3ccccc3)c(-c3ccc(F)cc3)[nH]2)cc2c1OCO2 | n | n | n | n | n | n
CC(=O)C(=Nc1cccc(Cl)c1)NNc1ccccc1C | n | n | n | n | n | n
CCOC(=O)c1c2c3c(cccc3n(C)c1=O)C(=O)c1ccccc1-2 | n | n | n | n | 28 | n
CC(=O)Oc1c(I)cc(I)cc1C(=O)Nc1ccc(Cl)cc1 | n | n | n | n | 61 | n
C/C(CC(=O)Nc1ccc(Cl)c(C(F)(F)F)c1)=N\NC(=O)c1cc2ccccc2cc1O | n | 40 | n | n | n | n
Cn1cc(S(=O)(=O)N2CCN(c3cccc(Cl)c3)CC2)c(=O)n(C)c1=O | n | n | n | n | n | n
Cc1ccccc1C(=O)N1CCC(Oc2cccnc2)CC1 | n | n | x | x | x | x
CCc1nnc(NC(=O)c2sc3nc4c(cc3c2N)CCCCCC4)s1 | n | n | n | n | 29 | n
COc1cc(/C=N/NC(=S)Nc2cccc(S(=O)(=O)N(C)C)c2)ccc1O | n | n | n | n | 39 | n
COc1cc(/C=C2\SC(=O)N(c3ccc(Cl)cc3)C2=O)cc([N+](=O)[O-])c1O | 37 | n | x | n | x | n
CC1=NN(c2ccccc2)C(=O)C1N=Nc1cccc(O)c1 (configuration not stated) | n | n | n | n | 28 | n
CC(=O)N1CCN(c2ccc(NCc3cccs3)cc2)CC1 | n | n | n | n | n | n
COc1ccc(CN(C2CCCC2)S(=O)(=O)c2ccc(-n3cnnn3)cc2)cc1 | n | n | n | n | n | n
COc1ccccc1NC(=O)c1sc2nc(-c3ccco3)ccc2c1N | x | x | n | x | 70 | n
Cc1c(CC(=O)N2CCC(O)CC2)c(=O)oc2cc3c(cc12)CCC1(CCCCC1)O3 | n | n | x | n | x | n
COC(=O)[C@]12C[C@H](CC(=O)NCc3cccs3)C(=O)N(Cc3ccc(Cl)cc3Cl)C1=C[C@H](C(C)(C)C)O[C@@H]2C | n | n | x | x | x | x
CCC1Sc2ccc(S(=O)(=O)CCC(=O)Nc3ccc(OC(F)(F)F)cc3)cc2NC1=O (configuration not stated) | n | n | n | n | 26 | n
COc1cccc(NC(=O)CC2(CC(=O)O)CCCC2)c1 | n | n | n | n | n | n
O=C1c2cc(Br)ccc2N(Cc2ccc(Br)cc2)S(=O)(=O)C1c1cc(Cl)c(Cl)cc1[N+](=O)[O-] (configuration not stated) | x | x | x | x | x | 53
CN(CCO)c1cccc2c1S(=O)(=O)N[C@@H](Cc1ccccc1)CO2 | n | n | x | n | x | x
CCc1ccc(O)c(CNCCNCc2cc(CC)ccc2O)c1 | n | n | n | n | n | n
SMILES | mABHD4 FP | SIAE inh | Fam108B inh | TCR-CD3 inh | PME-1 primary | HTRA1 inh
O=C1C=CC(=O)N1c1ccc2ccccc2c1 | n | n | x | n | x | n
N#CCC(=O)c1ccccc1Oc1ccc(Cl)cc1 | n | n | n | n | 41 | n
N=C1S/C(=C\c2ccco2)C(=O)N1c1nccs1 | n | n | n | n | n | n
O=c1c2ccccc2nc(/C=C/c2c[nH]c3ccccc23)n1CCO | n | n | n | n | 47 | n
Nc1ncnc2c1ncn2[C@@H]1O[C@H](C(=O)N[C@@H](CCc2ccccc2)C(=O)N2CCN(C(=O)N3CCCCC3)CC2)[C@@H](O)[C@H]1O | n | n | x | n | x | x
Cc1ccc(S(=O)(=O)n2ccc(-c3c(-c4ccc(F)cc4)noc3C)n2)cc1 | n | n | x | x | x | x
COC(=O)c1ccc(C2Nc3ccc(/C(C)=N/NC(=O)C(OC)c4ccccc4)cc3C3C=CCC32)cc1 (configuration not stated) | n | 22 | n | n | n | n
Cc1ccc(-n2nc(C)c3c2OC(N)=C(C#N)C3c2ccc(C)o2)cc1 (configuration not stated) | n | n | n | n | n | n
O=C(C1CCC1)N1CCC(O)(c2cccc(F)c2)CC1 | n | n | n | n | n | n
COc1cc2cc3c(N)c(C(=O)NCc4ccco4)sc3nc2cc1OC | x | x | n | x | 47 | n
O=C(c1ccc2c(c1)OCO2)N1CCCC(c2ccccc2)C1 (configuration not stated) | n | n | n | n | 33 | n
O=c1cc(-c2ccccc2Cl)oc2c(NS(=O)(=O)c3cc(Cl)cc(Cl)c3O)ccc(O)c12 | x | x | n | x | 57 | n
CCc1nnc(NC(=O)c2sc3nc4c(cc3c2N)CCCCC4)s1 | n | n | n | n | 28 | n
CC(C)[C@@H](CO)N1Cc2nnn(Cc3ccccc3)c2-c2ccccc2S1(=O)=O | n | n | x | x | x | x
O=C(c1ccc2oc(CCCc3ccccc3)nc2c1)N1CCCC(CCCO)C1 (configuration not stated) | n | n | n | n | 42 | n
Cc1ccc(S(=O)(=O)N2CCN(C(=O)Cn3c(=O)cnc4ccccc43)CC2)cc1 | n | n | x | n | 37 | n
COc1ccc2c(c1)c(=O)oc1c(C)c(OCc3cc(C(=O)O)oc3C)ccc12 | 32 | n | n | n | n | n
Cc1ccc2[nH]c(O)c(N=NC(=O)c3ccc(NS(=O)(=O)c4cccs4)cc3)c2c1 | n | n | n | n | 52 | n
COc1ccc(CCN(C)Cc2c(O)ccc3ccccc23)cc1OC | n | n | n | n | n | n
O=[N+]([O-])CC(=Nc1ccc(Cl)cc1)N/N=C\c1oc(O)c2ccccc12 | n | n | n | n | 52 | n
Cc1cccc(-c2n[nH]c(=S)n2/N=C/C=C/c2ccco2)c1 | n | n | n | n | n | n
COc1ccccc1N1CCN(C(=O)C2CCN(S(=O)(=O)c3ccc(C)cc3)CC2)CC1 | n | n | n | n | 41 | n
CCOC(=O)c1c[nH]n(-c2ccccc2)c1=O | n | n | n | n | n | n
COc1ccc(-c2cc(-c3nnc(SCC(=O)NC4CCCCC4)n3N)[nH]n2)cc1 | n | n | x | x | x | x
